Test results from ChEMBL document CHEMBL1121898, “Potential antiestrogens. Synthesis and evaluation of mammary tumor inhibiting activity of 1,2-dialkyl-1,2-bis(3'-hydroxyphenyl)ethanes” (1981).
Values joined by “and” are separate entries in the source; they are usually repeats but may differ in a detail not shown here. Equal entries are not always repeated. Active and inactive are the calls of the source.

Key:
Rattus norvegicus [1] = species: Rattus norvegicus; test: Percent change in DMBA-induced hormone-dependent mammary carcinoma tumor area at 36 mg after 28 days; format: functional
Outline: (§1)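 DMBA-induced, hormone-dependent mammary adenocarcinoma in SD rats. Rats bearing at least one tumor >140 mm² were placed in groups of ten. Compound was given sc as a single dose (mg/kg) daily Monday–Thursday and a double dose on Friday. Tumors were counted at the start and as new tumors; responses were scored as complete remission (not palpable), partial remission (≥50% reduction), no change or progression. Tumor area and body weight were recorded as % change.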

[2] = target: T1, Estrogen receptor (Mus musculus) (UniProt O08537+P19785); test: Estrogenic activity in uterotrophic test in mice; No effect; format: functional
T1 sequence (O08537 whole entry, looked up): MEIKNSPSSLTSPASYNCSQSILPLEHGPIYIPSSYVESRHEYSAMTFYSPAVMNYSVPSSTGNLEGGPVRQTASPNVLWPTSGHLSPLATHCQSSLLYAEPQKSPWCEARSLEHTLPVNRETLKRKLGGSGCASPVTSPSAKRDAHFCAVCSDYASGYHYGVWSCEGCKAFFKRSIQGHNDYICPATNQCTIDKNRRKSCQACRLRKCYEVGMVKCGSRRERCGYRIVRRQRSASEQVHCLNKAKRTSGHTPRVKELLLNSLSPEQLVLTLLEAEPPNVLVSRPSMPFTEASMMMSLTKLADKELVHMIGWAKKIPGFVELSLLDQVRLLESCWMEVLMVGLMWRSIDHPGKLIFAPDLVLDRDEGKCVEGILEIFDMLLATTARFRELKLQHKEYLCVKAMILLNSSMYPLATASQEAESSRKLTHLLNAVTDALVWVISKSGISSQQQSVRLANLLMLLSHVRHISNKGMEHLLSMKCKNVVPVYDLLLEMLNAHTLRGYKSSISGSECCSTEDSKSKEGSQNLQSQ
T1 sequence (P19785 whole entry, looked up): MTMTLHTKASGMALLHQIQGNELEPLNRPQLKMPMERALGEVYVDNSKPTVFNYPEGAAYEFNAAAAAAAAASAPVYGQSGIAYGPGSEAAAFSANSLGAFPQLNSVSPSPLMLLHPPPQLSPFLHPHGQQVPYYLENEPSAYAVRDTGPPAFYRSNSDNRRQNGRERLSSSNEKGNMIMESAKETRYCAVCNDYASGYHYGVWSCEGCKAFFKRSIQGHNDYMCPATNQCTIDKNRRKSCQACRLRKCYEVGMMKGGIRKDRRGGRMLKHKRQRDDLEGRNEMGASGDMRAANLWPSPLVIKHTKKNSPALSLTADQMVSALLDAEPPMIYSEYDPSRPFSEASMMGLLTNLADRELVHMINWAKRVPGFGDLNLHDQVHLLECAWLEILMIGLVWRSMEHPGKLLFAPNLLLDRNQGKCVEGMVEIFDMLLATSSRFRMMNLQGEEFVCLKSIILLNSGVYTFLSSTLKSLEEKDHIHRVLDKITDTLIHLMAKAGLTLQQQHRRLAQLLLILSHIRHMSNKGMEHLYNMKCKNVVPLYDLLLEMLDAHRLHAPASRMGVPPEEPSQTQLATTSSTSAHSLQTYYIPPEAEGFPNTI
Outline: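 Immature (20-day-old) female NMRI mice, 14.5 ± 1.2 g, randomized into groups of 10. Given the test compound sc daily for 3 days in 0.1 mL olive oil. Uteri removed 24 h after the last injection; uterine weight taken as the read-out, means ± SD. Dose in μg.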

MCF7 [3] = test: Inhibition of estrogen receptor positive MCF-7 cell proliferation as cell number after 10 days at 10e-6 M; format: functional, Homo sapiens
Outline: (§2)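 MCF-7 cells were grown in McCoy's 5a medium with fetal bovine serum stripped by DCC (0.5 h, 45 °C). Compounds were dissolved in ethanol (final ≤0.5%) and diluted in complete medium. Cells were seeded at 5×10^4 cells/plate. On day 10, three replicate plates per group were counted by Coulter counter, three counts per plate. Percent T/C = test/control. In a retest, compounds were given at 10^-7 M with 17β-estradiol at 10^-7 or 10^-8 M.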

Rattus norvegicus [4] = species: Rattus norvegicus; test: Percent change in body weight DMBA-induced hormone-dependent mammary carcinoma tumors in rats at 36 mg for 7 days; format: functional
Rattus norvegicus [5] = species: Rattus norvegicus; test: Percent unchanged tumor size of DMBA-induced hormone-dependent mammary carcinoma tumors in rats at 36 mg; format: functional
MCF7 [6] = test: Inhibition of estrogen receptor positive MCF-7 cell proliferation as percent treated/control cell number after 10 days at 10e-6 M; format: functional, Homo sapiens; outline: as §2
Rattus norvegicus [7] = species: Rattus norvegicus; test: Initial tumor number of DMBA-induced hormone-dependent mammary carcinoma in rats at 18 mg; format: functional; outline: as §1
MCF7 [8] = test: Inhibition of estrogen receptor positive MCF-7 cell proliferation as cell number after 10 days at 10e-7 M and 10e-7 M 17-beta-estradiol; format: functional, Homo sapiens; outline: as §2
MCF7 [9] = test: Inhibition of estrogen receptor positive MCF-7 cell proliferation as cell number after 10 days at 10e-7 M and 10e-8 M 17-beta-estradiol; format: functional, Homo sapiens; outline: as §2
Rattus norvegicus [10] = species: Rattus norvegicus; test: Percent change in DMBA-induced hormone-dependent mammary carcinoma tumor area at 72 mg after 28 days; format: functional; outline: as §1
Rattus norvegicus [11] = species: Rattus norvegicus; test: Partial remission of DMBA-induced hormone-dependent mammary carcinoma tumors in rats at 18 mg; format: functional; outline: as §1
Rattus norvegicus [12] = species: Rattus norvegicus; test: Percent unchanged tumor size of DMBA-induced hormone-dependent mammary carcinoma tumors in rats at 72 mg; format: functional
MCF7 [13] = test: (§3) Inhibition of estrogen receptor positive MCF-7 cell proliferation as cell number after 10 days at 10e-7 M; format: functional, Homo sapiens; outline: as §2
Rattus norvegicus [14] = species: Rattus norvegicus; test: Final number of DMBA-induced hormone-dependent mammary carcinoma tumors in rats at 18 mg; format: functional
Outline: (§4)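 Sprague-Dawley rats carrying DMBA-induced, hormone-dependent mammary adenocarcinoma, at least one tumor >140 mm², were placed in groups of ten. Compounds were given sc, with doses in mg/kg: a single daily dose Monday to Thursday and a double dose on Friday. Ovariectomy served as a comparator group. New tumors arising during the test were counted.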

[15] = target: T1, Estrogen receptor (Mus musculus); test: Antiestrogenic activity in uterotrophic test in mice at 0 ug (experiment 3); format: functional
Outline: (§5)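 Immature female NMRI mice, 20 days old (14.5 ± 1.2 g), randomly grouped 10 per group. Each received a daily sc injection for 3 days of 0.1 mL olive oil solution containing test compound, together with estrone to stimulate uterine growth. Uteri were removed 24 h after the last injection and weighed. Results are reported as % inhibition of the estrone-stimulated uterine weight gain, mean ± SD.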

[16] = target: T1, Estrogen receptor (Mus musculus); test: Inhibitory activity in mouse uterine weight test at 5 ug (experiment 2); format: functional
Outline: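 Antiuterotrophic (Dorfman) assay in immature 20-day-old female NMRI mice, groups of 10. Uterine growth was stimulated with estrone (0.1 μg) and the test compound was given alongside it, sc daily for 3 days in 0.1 mL olive oil. Uteri were taken 24 h after the last dose. Uterine weight is reported as means ± SD and inhibition as % of the estrone-stimulated response.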

MCF7 [17] = test: Inhibition of estrogen receptor positive MCF-7 cell proliferation as cell number after 10 days at 10e-9 M; format: functional, Homo sapiens; outline: as §2
[18] = target: T1, Estrogen receptor (Mus musculus); test: Inhibitory activity in mouse uterine weight test at 50 ug (experiment 3); format: functional
Outline: (§6)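 Immature female NMRI mice, 20 days old (14.5 ± 1.2 g), in random groups of 10. They received sc injections daily for 3 days of 0.1 mL olive oil containing test compound, with estrone 0.1 μg given to stimulate uterine growth. Uteri were removed 24 h after the last injection and weighed (mean ± SD). Result is percent inhibition of the estrone-stimulated uterine weight gain.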

[19] = target: T1, Estrogen receptor (Mus musculus); test: Antiestrogenic activity in uterotrophic test in mice at 0.1 ug (experiment 1); format: functional; outline: as §5
[20] = system: Estrogen receptor (Bos taurus); test: Displacement of [3H]estradiol from calf estrogen receptor
Rattus norvegicus [21] = species: Rattus norvegicus; test: Complete remission of DMBA-induced hormone-dependent mammary carcinoma tumors in rats at 18 mg; format: functional
Outline: (§7)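 Female SD rats bearing DMBA-induced, hormone-dependent mammary adenocarcinoma, with at least one tumor >140 mm², were grouped in tens. Dosing was sc per kg body weight: a single dose daily Monday–Thursday and a double dose Friday. Ovariectomy served as the comparison arm. Complete remission was defined as a tumor no longer palpable. Body weight and tumor area changes were also recorded.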

MCF7 [22] = test: as §3; format: functional, Homo sapiens; outline: as §2; remark: listed apart in the source
Rattus norvegicus [23] = species: Rattus norvegicus; test: Progression of DMBA-induced hormone-dependent mammary carcinoma tumors in rats at 72 mg; format: functional; outline: as §1
Rattus norvegicus [24] = species: Rattus norvegicus; test: Partial remission of DMBA-induced hormone-dependent mammary carcinoma tumors in rats at 36 mg; format: functional; outline: as §1
[25] = target: T1, Estrogen receptor (Mus musculus); test: Antiestrogenic activity in uterotrophic test in mice at 500 ug (experiment 3); format: functional; outline: as §5
MCF7 [26] = test: Inhibition of estrogen receptor positive MCF-7 cell proliferation as percent treated/control cell number after 10 days at 10e-7 M with 10e-8 M 17-beta-estradiol; format: functional, Homo sapiens; outline: as §2
Rattus norvegicus [27] = species: Rattus norvegicus; test: Complete remission of DMBA-induced hormone-dependent mammary carcinoma tumors in rats at 72 mg; format: functional; outline: as §7
Rattus norvegicus [28] = species: Rattus norvegicus; test: Percent change in DMBA-induced hormone-dependent mammary carcinoma tumor area at 18 mg after 28 days; format: functional; outline: as §1
[29] = target: T1, Estrogen receptor (Mus musculus); test: Antiestrogenic activity in uterotrophic test in mice at 0 ug (experiment 2); format: functional; outline: as §5
Rattus norvegicus [30] = species: Rattus norvegicus; test: Complete remission of DMBA-induced hormone-dependent mammary carcinoma tumors in rats at 36 mg; format: functional; outline: as §7
MCF7 [31] = test: Inhibition of estrogen receptor positive MCF-7 cell proliferation as cell number after 10 days at 10e-8 M; format: functional, Homo sapiens; outline: as §2
[32] = target: T1, Estrogen receptor (Mus musculus); test: Inhibitory activity in mouse uterine weight test at 500 ug (experiment 3); format: functional; outline: as §6
Rattus norvegicus [33] = species: Rattus norvegicus; test: Percent unchanged tumor size of DMBA-induced hormone-dependent mammary carcinoma tumors in rats at 18 mg; format: functional
MCF7 [34] = test: Inhibition of estrogen receptor positive MCF-7 cell proliferation as percent treated/control cell number after 10 days at 10e-8 M; format: functional, Homo sapiens; outline: as §2
[35] = target: T1, Estrogen receptor (Mus musculus); test: Antiestrogenic activity in uterotrophic test in mice at 50 ug (experiment 3); format: functional; outline: as §5
Rattus norvegicus [36] = species: Rattus norvegicus; test: Initial tumor number of DMBA-induced hormone-dependent mammary carcinoma in rats at 36 mg; format: functional; outline: as §1
Rattus norvegicus [37] = species: Rattus norvegicus; test: Progression of DMBA-induced hormone-dependent mammary carcinoma tumors in rats at 18 mg; format: functional
MCF7 [38] = test: Inhibition of estrogen receptor positive MCF-7 cell proliferation as percent treated/control cell number after 10 days at 10e-9 M; format: functional, Homo sapiens; outline: as §2
Rattus norvegicus [39] = species: Rattus norvegicus; test: Percent change in body weight DMBA-induced hormone-dependent mammary carcinoma tumors in rats at 18 mg for 7 days; format: functional; outline: as §1
MCF7 [40] = test: Inhibition of estrogen receptor positive MCF-7 cell proliferation as percent treated/control cell number after 10 days at 10e-7 M with 10e-7 M 17-beta-estradiol; format: functional, Homo sapiens; outline: as §2
Rattus norvegicus [41] = species: Rattus norvegicus; test: Percent change in body weight DMBA-induced hormone-dependent mammary carcinoma tumors in rats at 72 mg for 7 days; format: functional
MCF7 [42] = test: Inhibition of estrogen receptor positive MCF-7 cell proliferation as percent treated/control cell number after 10 days at 10e-7 M; format: functional, Homo sapiens; outline: as §2
[43] = target: T1, Estrogen receptor (Mus musculus); test: Antiestrogenic activity in uterotrophic test in mice at 5 ug (experiment 2); format: functional; outline: as §5
Rattus norvegicus [44] = species: Rattus norvegicus; test: Final number of DMBA-induced hormone-dependent mammary carcinoma tumors in rats at 72 mg; format: functional; outline: as §4
Rattus norvegicus [45] = species: Rattus norvegicus; test: Initial tumor number of DMBA-induced hormone-dependent mammary carcinoma in rats at 72 mg; format: functional; outline: as §1
Rattus norvegicus [46] = species: Rattus norvegicus; test: Partial remission of DMBA-induced hormone-dependent mammary carcinoma tumors in rats at 72 mg; format: functional; outline: as §1
Rattus norvegicus [47] = species: Rattus norvegicus; test: Final number of DMBA-induced hormone-dependent mammary carcinoma tumors in rats at 36 mg; format: functional; outline: as §4

Effect [2]: inactive
Effect [15]: 9.9
inhibition [16]: 7%
inhibition [18]: 12%
Effect [19]: 38.5
Ka [20]: 1.1e+07 M⁻¹
Effect [25]: 29
Effect [29]: 10.5
inhibition [32]: 31%
Effect [35]: 34.3
Effect [43]: 36.5
SMILES: CC(c1cccc(O)c1)C(C)c1cccc(O)c1 (configuration not stated)
Change (Rattus norvegicus [1]): 105%
Cell number (MCF7 [3]): 32200
Change (Rattus norvegicus [4]): 1.6%
Tumors (Rattus norvegicus [5]): 38%
T/C (MCF7 [6]): 71%
No. of tumors (Rattus norvegicus [7]): 21
Cell number (MCF7 [8]): 7100
Cell number (MCF7 [9]): 8000
Change (Rattus norvegicus [10]): 6%
Tumors (Rattus norvegicus [11]): 11%
Tumors (Rattus norvegicus [12]): 16%
Cell number (MCF7 [13]): 6100
No. of tumors (Rattus norvegicus [14]): 16
Cell number (MCF7 [17]): 39800
Tumors (Rattus norvegicus [21]): 14%
Cell number (MCF7 [22]): 33600
Tumors (Rattus norvegicus [23]): 25%
Tumors (Rattus norvegicus [24]): 9%
T/C (MCF7 [26]): 121%
Tumors (Rattus norvegicus [27]): 34%
Change (Rattus norvegicus [28]): 188%
Tumors (Rattus norvegicus [30]): 29%
Cell number (MCF7 [31]): 35900
Tumors (Rattus norvegicus [33]): 24%
T/C (MCF7 [34]): 82%
No. of tumors (Rattus norvegicus [36]): 22
Tumors (Rattus norvegicus [37]): 51%
T/C (MCF7 [38]): 91%
Change (Rattus norvegicus [39]): 2.4%
T/C (MCF7 [40]): 107%
Change (Rattus norvegicus [41]): 0.9%
T/C (MCF7 [42]): 92% and 77%
No. of tumors (Rattus norvegicus [44]): 22
No. of tumors (Rattus norvegicus [45]): 26
Tumors (Rattus norvegicus [46]): 25%
No. of tumors (Rattus norvegicus [47]): 12
